# How the values were obtained:
# [1] = Cytotoxicity against human MCF7 cells by MTT assay; assay type: toxicity, cell-based; conditions: for GI50: MCF7 cells; for GI90: mcf7
# Bacillus subtilis [2] = experiment: Growth inhibition of Bacillus subtilis at 30 ug/ml; assay type: functional; conditions: read-out: GI
# [3] = Antitubercular activity against Mycobacterium bovis BCG ATCC 35743 active stage measured on day 8 by nitrate reductase based two-fold dilution assay; assay type: functional, Mycobacterium bovis BCG str. ATCC 35743; conditions: Mycobacterium tuberculosis variant bovis BCG, ATCC 35743, 192 h
# Pseudomonas aeruginosa [4] = experiment: Antibacterial activity against Pseudomonas aeruginosa; assay type: functional
# [5] = Antitubercular activity against Mycobacterium tuberculosis H37Ra ATCC 25177 active stage infected in human THP1 cells measured on day 8 by nitrate reductase assay; assay type: functional, THP-1; conditions: ATCC 25177, 192 h
# [6] = Antitubercular activity against Mycobacterium tuberculosis H37Ra ATCC 25177 dormant stage infected in human THP1 cells measured on day 12 by nitrate reductase assay; assay type: functional, THP-1; conditions: ATCC 25177, 288 h
# [7] = Selectivity index, ratio of GI50 for human HCT116 cells to MIC90 for Mycobacterium tuberculosis H37Ra ATCC 25177 dormant stage; assay type: toxicity, cell-based, HCT-116; conditions: read-out: Selectivity Index
# Procedure, shortened: (§1)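 Cytotoxicity was measured on human MCF-7, HCT116 and THP-1 cells by MTT assay, with paclitaxel as reference. The selectivity index is GI50 for the given cell line divided by MIC90 for the given mycobacterial strain and stage.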
# Escherichia coli [8] = experiment: Antibacterial activity against Escherichia coli; assay type: functional
# Staphylococcus aureus [9] = experiment: Growth inhibition of Staphylococcus aureus at 10 ug/ml; assay type: functional; conditions: read-out: GI
# Staphylococcus aureus [10] = experiment: Growth inhibition of Staphylococcus aureus at 30 ug/ml; assay type: functional; conditions: read-out: GI
# Bacillus subtilis [11] = experiment: Antibacterial activity against Bacillus subtilis; assay type: functional
# [12] = Selectivity index, ratio of GI50 for human THP1 cells to MIC90 for Mycobacterium tuberculosis H37Ra ATCC 25177 dormant stage; assay type: toxicity, cell-based, THP-1; conditions: read-out: Selectivity Index; procedure, shortened: as §1
# [13] = Antitubercular activity against Mycobacterium tuberculosis H37Ra ATCC 25177 dormant stage measured on day 12 by XTT reduction menadione based two-fold dilution assay; assay type: functional; conditions: ATCC 25177, 288 h
# Procedure, shortened: (§2)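 M. tuberculosis H37Ra ATCC 25177 was exposed to 0.7–100 μg/mL in two-fold steps (0.7, 1.5, 3.1 … 100). Active stage was read after 8 days and dormant stage after 12 days of incubation. Inhibition was read by XTT reduction menadione assay (XRMA), absorbance 470 nm. MIC90 is the concentration giving ≥90% inhibition (µg/mL).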
# [14] = Antitubercular activity against Mycobacterium tuberculosis H37Ra ATCC 25177 active stage measured on day 8 by XTT reduction menadione based two-fold dilution assay; assay type: functional; conditions: ATCC 25177, 192 h; procedure, shortened: as §2
# Pseudomonas aeruginosa [15] = experiment: Growth inhibition of Pseudomonas aeruginosa at 10 ug/ml; assay type: functional; conditions: read-out: GI
# [16] = Cytotoxicity against human THP1 cells by MTT assay; assay type: toxicity, cell-based, THP-1; conditions: for GI50: THP1 cells; for GI90: thp-1
# [17] = Selectivity index, ratio of GI50 for human HCT116 cells to MIC90 for Mycobacterium bovis BCG ATCC 35743 active stage; assay type: toxicity, cell-based, HCT-116; conditions: read-out: Selectivity Index
# Procedure, shortened: (§3)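 Cytotoxicity was measured on human MCF-7, HCT116 and THP-1 cells by MTT assay, with paclitaxel as reference. GI50 is the concentration inhibiting 50% of cell growth. The selectivity index is GI50 for the given cell line divided by MIC90 for the given mycobacterial strain and stage.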
# Escherichia coli [18] = experiment: Growth inhibition of Escherichia coli at 3 ug/ml; assay type: functional; conditions: read-out: GI
# Procedure, shortened: (§4)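 Screened against Gram-negative E. coli and P. aeruginosa and Gram-positive S. aureus and B. subtilis. Compound was tested at 3 µg/ml, and the read-out is percent growth inhibition.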
# [19] = Selectivity index, ratio of GI50 for human MCF7 cells to MIC90 for Mycobacterium bovis BCG ATCC 35743 active stage; assay type: toxicity, cell-based; conditions: read-out: Selectivity Index; procedure, shortened: as §3
# [20] = Selectivity index, ratio of GI50 for human HCT116 cells to MIC90 for Mycobacterium bovis BCG ATCC 35743 dormant stage; assay type: toxicity, cell-based, HCT-116; conditions: read-out: Selectivity Index; procedure, shortened: as §1
# [21] = Selectivity index, ratio of GI50 for human MCF7 cells to MIC90 for Mycobacterium bovis BCG ATCC 35743 dormant stage; assay type: toxicity, cell-based; conditions: read-out: Selectivity Index; procedure, shortened: as §1
# Escherichia coli [22] = experiment: Growth inhibition of Escherichia coli at 10 ug/ml; assay type: functional; conditions: read-out: GI
# [23] = Selectivity index, ratio of GI50 for human MCF7 cells to MIC90 for Mycobacterium tuberculosis H37Ra ATCC 25177 active stage; assay type: toxicity, cell-based; conditions: read-out: Selectivity Index; procedure, shortened: as §3
# Pseudomonas aeruginosa [24] = experiment: Growth inhibition of Pseudomonas aeruginosa at 30 ug/ml; assay type: functional; conditions: read-out: GI
# Staphylococcus aureus [25] = experiment: Growth inhibition of Staphylococcus aureus at 3 ug/ml; assay type: functional; conditions: read-out: GI; procedure, shortened: as §4
# [26] = Antitubercular activity against Mycobacterium bovis BCG ATCC 35743 dormant stage measured on day 12 by nitrate reductase based two-fold dilution assay; assay type: functional, Mycobacterium bovis BCG str. ATCC 35743; conditions: Mycobacterium tuberculosis variant bovis BCG, ATCC 35743, 288 h
# Staphylococcus aureus [27] = experiment: Antibacterial activity against Staphylococcus aureus; assay type: functional
# [28] = Cytotoxicity against human HCT116 cells by MTT assay; assay type: toxicity, cell-based, HCT-116; conditions: for GI50: HCT116 cells; for GI90: hct-116
# [29] = Selectivity index, ratio of GI50 for human MCF7 cells to MIC90 for Mycobacterium tuberculosis H37Ra ATCC 25177 dormant stage; assay type: toxicity, cell-based; conditions: read-out: Selectivity Index; procedure, shortened: as §1
# Bacillus subtilis [30] = experiment: Growth inhibition of Bacillus subtilis at 10 ug/ml; assay type: functional; conditions: read-out: GI
# [31] = Selectivity index, ratio of GI50 for human THP1 cells to MIC90 for Mycobacterium tuberculosis H37Ra ATCC 25177 active stage; assay type: toxicity, cell-based, THP-1; conditions: read-out: Selectivity Index; procedure, shortened: as §3
# Escherichia coli [32] = experiment: Growth inhibition of Escherichia coli at 30 ug/ml; assay type: functional; conditions: read-out: GI
# [33] = Selectivity index, ratio of GI50 for human THP1 cells to MIC90 for Mycobacterium bovis BCG ATCC 35743 active stage; assay type: toxicity, cell-based, THP-1; conditions: read-out: Selectivity Index; procedure, shortened: as §3
# Pseudomonas aeruginosa [34] = experiment: Growth inhibition of Pseudomonas aeruginosa at 3 ug/ml; assay type: functional; conditions: read-out: GI; procedure, shortened: as §4
# [35] = Selectivity index, ratio of GI50 for human THP1 cells to MIC90 for Mycobacterium bovis BCG ATCC 35743 dormant stage; assay type: toxicity, cell-based, THP-1; conditions: read-out: Selectivity Index; procedure, shortened: as §1
# [36] = Selectivity index, ratio of GI50 for human HCT116 cells to MIC90 for Mycobacterium tuberculosis H37Ra ATCC 25177 active stage; assay type: toxicity, cell-based, HCT-116; conditions: read-out: Selectivity Index; procedure, shortened: as §3
# Bacillus subtilis [37] = experiment: Growth inhibition of Bacillus subtilis at 3 ug/ml; assay type: functional; conditions: read-out: GI; procedure, shortened: as §4
structure (smiles),measurement,setting,value
C/C(=N\Nc1nc(-c2ccc(C)cc2)cs1)c1sc(-c2ccccc2)nc1C,GI50,[1],> 100 µg/mL
same,GI90,[1],> 100 µg/mL
same,inhibition of growth at 30 µg/mL,Bacillus subtilis [2],96.9%
same,IC50,[3],5.21 µg/mL
same,MIC90,[3],19.7 µg/mL
same,IC50,Pseudomonas aeruginosa [4],0.587 µg/mL
same,MIC,Pseudomonas aeruginosa [4],1.53 µg/mL
same,MIC90,[5],> 100 µg/mL
same,MIC90,[6],> 100 µg/mL
same,selectivity ratio,[7],1
same,IC50,Escherichia coli [8],0.454 µg/mL
same,MIC,Escherichia coli [8],1.43 µg/mL
same,inhibition of growth at 10 µg/mL,Staphylococcus aureus [9],94%
same,inhibition of growth at 30 µg/mL,Staphylococcus aureus [10],97.1%
same,IC50,Bacillus subtilis [11],0.742 µg/mL
same,MIC,Bacillus subtilis [11],2.95 µg/mL
same,selectivity ratio,[12],1
same,IC50,[13],0.075 µg/mL
same,MIC90,[13],> 100 µg/mL
same,IC50,[14],0.16 µg/mL
same,MIC90,[14],> 100 µg/mL
same,inhibition of growth at 10 µg/mL,Pseudomonas aeruginosa [15],95.6%
same,GI50,[16],> 100 µg/mL
same,GI90,[16],> 100 µg/mL
same,selectivity ratio,[17],5
same,inhibition of growth at 3 µg/mL,Escherichia coli [18],92.2%
same,selectivity ratio,[19],5
same,selectivity ratio,[20],2
same,selectivity ratio,[21],2
same,inhibition of growth at 10 µg/mL,Escherichia coli [22],94.1%
same,selectivity ratio,[23],1
same,inhibition of growth at 30 µg/mL,Pseudomonas aeruginosa [24],98.8%
same,inhibition of growth at 3 µg/mL,Staphylococcus aureus [25],91.9%
same,IC50,[26],5.29 µg/mL
same,MIC90,[26],57.5 µg/mL
same,IC50,Staphylococcus aureus [27],0.624 µg/mL
same,MIC,Staphylococcus aureus [27],2.46 µg/mL
same,GI50,[28],> 100 µg/mL
same,GI90,[28],> 100 µg/mL
same,selectivity ratio,[29],1
same,inhibition of growth at 10 µg/mL,Bacillus subtilis [30],93.5%
same,selectivity ratio,[31],1
same,inhibition of growth at 30 µg/mL,Escherichia coli [32],97%
same,selectivity ratio,[33],5
same,inhibition of growth at 3 µg/mL,Pseudomonas aeruginosa [34],93.4%
same,selectivity ratio,[35],2
same,selectivity ratio,[36],1
same,inhibition of growth at 3 µg/mL,Bacillus subtilis [37],91.3%
C/C(=N\Nc1nc(-c2ccc(Cl)cc2)cs1)c1sc(-c2ccccc2)nc1C,GI50,[1],> 100 µg/mL
same,GI90,[1],> 100 µg/mL
same,inhibition of growth at 30 µg/mL,Bacillus subtilis [2],88.4%
same,IC50,[3],17 µg/mL
same,MIC90,[3],77.8 µg/mL
same,MIC90,[5],> 100 µg/mL
same,MIC90,[6],> 100 µg/mL
same,selectivity ratio,[7],1
same,inhibition of growth at 10 µg/mL,Staphylococcus aureus [9],79.3%
same,inhibition of growth at 30 µg/mL,Staphylococcus aureus [10],89.2%
same,selectivity ratio,[12],1
same,IC50,[13],0.24 µg/mL
same,MIC90,[13],> 100 µg/mL
same,IC50,[14],0.12 µg/mL
same,MIC90,[14],> 100 µg/mL
same,inhibition of growth at 10 µg/mL,Pseudomonas aeruginosa [15],80.3%
same,GI50,[16],> 100 µg/mL
same,GI90,[16],> 100 µg/mL
same,selectivity ratio,[17],1
same,inhibition of growth at 3 µg/mL,Escherichia coli [18],69.1%
same,selectivity ratio,[19],1
same,selectivity ratio,[20],1
same,selectivity ratio,[21],1
same,inhibition of growth at 10 µg/mL,Escherichia coli [22],80.4%
same,selectivity ratio,[23],1
same,inhibition of growth at 30 µg/mL,Pseudomonas aeruginosa [24],90.6%
same,inhibition of growth at 3 µg/mL,Staphylococcus aureus [25],67.1%
same,IC50,[26],26.6 µg/mL
same,MIC90,[26],83.7 µg/mL
same,GI50,[28],> 100 µg/mL
same,GI90,[28],> 100 µg/mL
same,selectivity ratio,[29],1
same,inhibition of growth at 10 µg/mL,Bacillus subtilis [30],77.7%
same,selectivity ratio,[31],1
same,inhibition of growth at 30 µg/mL,Escherichia coli [32],89.7%
same,selectivity ratio,[33],1
same,inhibition of growth at 3 µg/mL,Pseudomonas aeruginosa [34],67.7%
same,selectivity ratio,[35],1
same,selectivity ratio,[36],1
same,inhibition of growth at 3 µg/mL,Bacillus subtilis [37],64.5%

# — ChEMBL document CHEMBL3872252, “New bithiazolyl hydrazones: Novel synthesis, characterization and antitubercular evaluation” (Bioorg Med Chem Lett, 2017)
